Reference: ChEMBL document CHEMBL3826969, “Synthesis and anticancer potential of novel xanthone derivatives with 3,6-substituted chains” (Bioorg Med Chem, 2016)
The source made the active and inactive calls. The calls are words filed in the database; no cut-off is given here.

Key:
A549 [1] = experiment: Cell cycle arrest in human A549 cells assessed as accumulation at G2/M phase at 25 uM after 48 hrs by propidium iodide staining based flow cytometry (reference value: 23.4 %); type: functional
Procedure, shortened: (§1)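 A549 cells exposed 48 h to derivative (25 µM), collected, fixed overnight in 70% ethanol, then stained 30 min at room temperature with 50 µg/mL propidium iodide, 200 µg/mL RNase A and 0.3% Triton X-100. Flow cytometry gave sub-G1, G0/G1, S and G2/M fractions; profile from 3 independent experiments.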

A549 [2] = experiment: Cell cycle arrest in human A549 cells assessed as accumulation at S phase at 25 uM after 48 hrs by propidium iodide staining based flow cytometry (reference value: 9.3 %); type: functional; procedure, shortened: as §1
ASPC1 = experiment: Cytotoxicity against human AsPC1 cells assessed as cell growth inhibition after 48 hrs by MTT assay; type: functional, cell-based; settings: ASPC1, 48 h
Procedure, shortened: (§2)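 Cells seeded in 96-well plates (MDA-MB-231, A549, AsPC-1 5×10^3; PC-3 8×10^3; HCT116 1×10^4 per well), attached 24 h in RPMI-1640 with 10% fetal calf serum at 37°C, 5% CO2. Serially diluted compound (final 0–400 μM, DMSO <0.1%) added for 48 h; 5-FU positive control. MTT read at 560 nm, triplicate; viability = treated/vehicle mean OD.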

MDA-MB-231 = experiment: Cytotoxicity against human MDA-MB-231 cells assessed as cell growth inhibition after 48 hrs by MTT assay; type: functional, cell-based; settings: MDA-MB-231, 48 h; procedure, shortened: as §2
A549 [3] = experiment: Cell cycle arrest in human A549 cells assessed as accumulation at G0/G1 phase at 25 uM after 48 hrs by propidium iodide staining based flow cytometry (reference value: 68.1 %); type: functional; procedure, shortened: as §1
[4] = Cytotoxicity against human HCT116 cells assessed as cell growth inhibition after 48 hrs by MTT assay; type: functional, cell-based; settings: HCT-116, 48 h; procedure, shortened: as §2
A549 [5] = experiment: Cytotoxicity against human A549 cells assessed as cell growth inhibition after 48 hrs by MTT assay; type: functional, cell-based; settings: A549, 48 h; procedure, shortened: as §2
[6] = Cytotoxicity against human PC3 cells assessed as cell growth inhibition after 48 hrs by MTT assay; type: functional, cell-based; settings: PC-3, 48 h; procedure, shortened: as §2
A549 [7] = experiment: Induction of apoptosis in human A549 cells assessed as viable cells at 25 uM after 48 hrs by Annexin V-FITC/propidium iodide staining based flow cytometry (reference value: 98.2 %); type: functional; settings: A549, 48 h, read-out: Activity
A549 [8] = experiment: Induction of apoptosis in human A549 cells assessed as early apoptotic cells at 25 uM after 48 hrs by Annexin V-FITC/propidium iodide staining based flow cytometry (reference value: 0.5 %); type: functional
A549 [9] = experiment: Induction of apoptosis in human A549 cells assessed as late apoptotic cells at 25 uM after 48 hrs by Annexin V-FITC/propidium iodide staining based flow cytometry (reference value: 1.2 %); type: functional
A549 [10] = experiment: Induction of apoptosis in human A549 cells assessed as necrotic cells at 25 uM after 48 hrs by Annexin V-FITC/propidium iodide staining based flow cytometry (reference value: 0.1 %); type: functional
A549 [11] = experiment: Induction of apoptosis in human A549 cells assessed as increase in caspase 3/7 activity at 25 uM after 48 hrs by Caspase-Glo 3/7 assay relative to control; type: functional
Procedure, shortened: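 A549 cells (8×10^3) plated in duplicate in 96-well plates, treated 25 µM for 48 h. Caspase-Glo 3/7 luminescence read after 1 h with substrate; blank (medium plus reagent) subtracted; fold increase = treated/control reading; mean ± 1 SD.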

A549 [12] = experiment: Cell cycle arrest in human A549 cells assessed as accumulation at G0/G1 phase after 48 hrs by propidium iodide staining based flow cytometry (reference value: 68.1 %); type: functional
Procedure, shortened: (§3)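 A549 cells exposed 48 h to 25 µM xanthone derivative, fixed overnight in 70% ethanol, then stained 30 min at room temperature with 50 µg/mL propidium iodide, 200 µg/mL RNase A and 0.3% Triton X-100. Sub-G1, G0/1, S and G2/M fractions were measured by flow cytometry. Three independent experiments.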

A549 [13] = experiment: Cell cycle arrest in human A549 cells assessed as accumulation at S phase after 48 hrs by propidium iodide staining based flow cytometry (reference value: 9.3 %); type: functional; procedure, shortened: as §3
A549 [14] = experiment: Cell cycle arrest in human A549 cells assessed as accumulation at G2/M phase after 48 hrs by propidium iodide staining based flow cytometry (reference value: 23.4 %); type: functional; procedure, shortened: as §3
A549 [15] = experiment: Induction of apoptosis in human A549 cells assessed as viable cells after 48 hrs by Annexin V-FITC/propidium iodide staining based flow cytometry (reference value: 98.2 %); type: functional
Procedure, shortened: (§4)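 2 × 10^5 A549 cells seeded and given 25 µM compound for 48 h. Cells were trypsinized and washed in ice-cold PBS. 1 × 10^5 cells were stained with Annexin V-FITC plus propidium iodide in binding buffer for 15 min at room temperature, diluted with binding buffer, kept on ice, and run on a flow cytometer. Quadrants: viable, early apoptotic, late apoptotic, necrotic.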

A549 [16] = experiment: Induction of apoptosis in human A549 cells assessed as early apoptotic cells after 48 hrs by Annexin V-FITC/propidium iodide staining based flow cytometry (reference value: 0.5 %); type: functional; procedure, shortened: as §4
A549 [17] = experiment: Induction of apoptosis in human A549 cells assessed as late apoptotic cells after 48 hrs by Annexin V-FITC/propidium iodide staining based flow cytometry (reference value: 1.2 %); type: functional; procedure, shortened: as §4
A549 [18] = experiment: Induction of apoptosis in human A549 cells assessed as necrotic cells after 48 hrs by Annexin V-FITC/propidium iodide staining based flow cytometry (reference value: 0.1 %); type: functional; procedure, shortened: as §4
A549 [19] = experiment: Induction of apoptosis in human A549 cells assessed as increase in caspase 3/7 activity after 48 hrs by Caspase-Glo 3/7 assay relative to control; type: functional
Procedure, shortened: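 In duplicate, 8 × 10^3 A549 cells were treated with 25 µM compound for 48 h. Caspase-3/7 luminescence was read 1 h after adding the Caspase-Glo 3/7 substrate, with blank (medium plus reagent) subtracted. Fold increase = treated reading / control reading. Mean ± 1 SD.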

Structure (SMILES) | Activity (A549 [1]) [%] | Activity (A549 [2]) [%] | IC50 (ASPC1) [µM] | IC50 (MDA-MB-231) [µM] | Activity (A549 [3]) [%] | IC50 [4] [µM] | IC50 (A549 [5]) [µM] | IC50 [6] [µM] | viability at 25 µM (A549 [7]) [%] | Activity (A549 [8]) [%] | Activity (A549 [9]) [%] | Activity (A549 [10]) [%] | further results
Cc1c(OCC(=O)N2CCN(C)CC2)ccc2c(=O)c3ccc(OCC(=O)N4CCN(C)CC4)cc3oc12 | 20.7 | 9 | 97.8 | 257 | 71.2 | 119 | 181 | 89.2 | 95.6 | 0.7 | 3.1 | 0.6 | 
Cc1c(OCC(=O)NC2CCCCC2C)ccc2c(=O)c3ccc(OCC(=O)NC4CCCCC4C)cc3oc12 (stereo not drawn) | 29.1 | 9.4 | 15.4 | 11 | 61.8 | 18.3 | 22.3 | 23.3 | 93.6 | 3.1 | 2.4 | 1 | Activity (A549 [11]): inactive
Cc1c(OCC(=O)N2CC(C)OC(C)C2)ccc2c(=O)c3ccc(OCC(=O)N4CC(C)OC(C)C4)cc3oc12 (stereo not drawn) | 24 | 9.7 | 116 | 385 | 66.9 | 141 | 295 | 214 | 98.3 | 0.7 | 0.8 | 0.2 | 
CCOC(=O)N1CCN(C(=O)COc2ccc3c(=O)c4ccc(OCC(=O)N5CCN(C(=O)OCC)CC5)c(C)c4oc3c2)CC1 | 23.2 | 11.9 | 34.1 | 64.5 | 65.5 | 8.16 | 84.9 | 53.3 | 97.1 | 1.6 | 1.1 | 0.3 | Activity (A549 [11]): inactive
Cc1c(OCC(=O)N2CC(C)CC(C)C2)ccc2c(=O)c3ccc(OCC(=O)N4CC(C)CC(C)C4)cc3oc12 (stereo not drawn) | 15.5 | 6 | 4.76 | 8.06 | 78.9 | 6.09 | 4.59 | 6.18 | 49 | 37.5 | 12.4 | 1.1 | fold change (FC) (A549 [11]): 2.04
Cc1c(OCC(=O)NCC2CCCO2)ccc2c(=O)c3ccc(OCC(=O)NCC4CCCO4)cc3oc12 (stereo not drawn) | 13 | 13.2 | 78.7 | 98.4 | 74.6 | 33.8 | 27.5 | 34.5 | 95.4 | 1.2 | 2.5 | 0.9 | Activity (A549 [11]): inactive
Cc1c(OCC(=O)N2C(C)CCCC2C)ccc2c(=O)c3ccc(OCC(=O)N4C(C)CCCC4C)cc3oc12 (stereo not drawn) | 17.6 | 6.9 | 7.1 | 7.31 | 75.7 | 7.63 | 10.6 | 4.27 | 80.7 | 7.3 | 9.8 | 2.1 | fold change (FC) (A549 [11]): 3.45
Cc1c(OCC(=O)N2CCOCC2)ccc2c(=O)c3ccc(OCC(=O)N4CCOCC4)cc3oc12 | 28 | 11.8 | > 400 | > 400 | 61 | > 400 | > 400 | > 400 | 98.7 | 0.9 | 0.4 | 0.1 | 
CC1CCCC(C)N1C(=O)COc1ccc2c(=O)c3ccc(OCC(=O)N4C(C)CCCC4C)cc3oc2c1 (stereo not drawn) | 33.5 | 9.8 | 13.8 | 24.3 | 57.4 | 15.7 | 17.2 | 6.68 | 87.7 | 1.5 | 9.1 | 1.1 | fold change (FC) (A549 [11]): 2.31
CN1CCN(C(=O)COc2ccc3c(=O)c4ccc(OCC(=O)N5CCN(C)CC5)cc4oc3c2)CC1 | 24.2 | 10.1 | > 400 | > 400 | 66.4 | > 400 | > 400 | > 400 | 94.1 | 0.7 | 2.5 | 2.7 | 
O=c1[nH]cc(F)c(=O)[nH]1 [FLUOROURACIL] |  |  | 98 | 35.9 |  | 15.4 | 39.9 | 72.1 |  |  |  |  | Activity (A549 [12]): 74.3%; Activity (A549 [13]): 15.3%; Activity (A549 [14]): 11.7%; Activity (A549 [15]): 93.2%; Activity (A549 [16]): 5.2%; Activity (A549 [17]): 1%; Activity (A549 [18]): 0.6%; fold change (FC) (A549 [19]): 4.2
O=C(COc1ccc2c(=O)c3ccc(OCC(=O)NCC4CCCO4)cc3oc2c1)NCC1CCCO1 (stereo not drawn) | 26.3 | 9.5 | > 400 | > 400 | 64.6 | > 400 | > 400 | 249 | 96.5 | 0.5 | 1.2 | 1.8 | 
O=C(COc1ccc2c(=O)c3ccc(OCC(=O)N4CCOCC4)cc3oc2c1)N1CCOCC1 | 25.1 | 9.6 | > 400 | > 400 | 65.7 | > 400 | > 400 | > 400 | 97.9 | 0.5 | 0.7 | 0.9 | 
